Measurements published in ChEMBL document CHEMBL4270633, “Discovery of novel vinyl sulfone derivatives as anti-tumor agents with microtubule polymerization inhibitory and vascular disrupting activities” (Eur J Med Chem, 2018).
Values belong to the compound of their own block, whether it stands above or below them. Active and inactive are the calls of the source. No cut-off for these calls is given here.

Tests used:
[1] = test system: K562; test: Cell cycle arrest in human K562 cells assessed as accumulation at G2 phase at 0.1 uM after 48 hrs by propidium iodide staining based flow cytometry (reference value: 9.1%); format: functional
[2] = test system: HUVEC; test: Antivascular activity against HUVEC assessed as reduction in wound closure after 24 hrs by phase contrast microscopic method; format: functional, cell-based; conditions: Homo sapiens
Method in brief: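 Scratch wounds made with a sterile 200 µL pipette tip, then treated at 0.05, 0.10, 0.20 µM or 0.005, 0.010, 0.020 µM. Phase-contrast images taken at 0 h and 24 h after treatment.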

[3] = test system: K562; test: Cell cycle arrest in human K562 cells assessed as accumulation at S phase at 0.1 uM after 48 hrs by propidium iodide staining based flow cytometry (reference value: 30.13%); format: functional
[4] = test system: K562; test: Cell cycle arrest in human K562 cells assessed as accumulation at S phase at 0.05 uM after 48 hrs by propidium iodide staining based flow cytometry (reference value: 30.13%); format: functional
[5] = test system: K562; test: Cell cycle arrest in human K562 cells assessed as accumulation at G1 phase at 0.1 uM after 48 hrs by propidium iodide staining based flow cytometry (reference value: 60.77%); format: functional
[6] = test system: K562; test: Cell cycle arrest in human K562 cells assessed as accumulation at S phase at 0.2 uM after 48 hrs by propidium iodide staining based flow cytometry (reference value: 30.13%); format: functional
[7] = test system: K562; test: Antiproliferative activity against human K562 cells after 72 hrs by MTT assay; format: functional, cell-based; conditions: K562, 72 h
Method in brief: (§1)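 Cells seeded and held 24 h at 37 °C, 5% CO2, then exposed to a concentration series in medium with 0.1% DMSO for 72 h. MTT (5 mg/mL in PBS) added for 4 h and OD read at 490 nm. IC50 taken from dose-response curves; mean ± SD of at least three independent experiments.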

[8] = test system: K562; test: Cell cycle arrest in human K562 cells assessed as accumulation at G2 phase at 0.2 uM after 48 hrs by propidium iodide staining based flow cytometry (reference value: 9.1%); format: functional
[9] = test system: K562; test: Cell cycle arrest in human K562 cells assessed as accumulation at G1 phase at 0.2 uM after 48 hrs by propidium iodide staining based flow cytometry (reference value: 60.77%); format: functional
[10] = test system: K562; test: Cell cycle arrest in human K562 cells assessed as accumulation at G2/M phase after 48 hrs by propidium iodide staining based flow cytometry; format: functional
[11] = test system: H22; test: Antitumor activity against mouse H22 cells implanted in ICR mouse assessed as tumor growth inhibition administered iv once daily for 21 consecutive days; format: functional, organism-based
Method in brief: (§2)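 Male ICR mice, five weeks old, inoculated s.c. in the right flank with 1 × 10^6 H22 cells. After one day, randomized into groups of six. Given i.v. 15 or 30 mg/kg daily for 21 days in 10% DMF/2% Tween 80/88% saline, or 8 mg/kg every 2 days; vehicle control given i.v. Tumors excised and weighed; inhibition (%) = (1 − treated/control mean tumor weight) × 100.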

[12] = test system: K562; test: Induction of apoptosis in human K562 cells after 48 hrs by Annexin V-FITC/propidium iodide staining based flow cytometry; format: functional, cell-based
Method in brief: (§3)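 K562 cells treated 48 h at 0, 0.05, 0.1, 0.2 µM or 0, 0.005, 0.010, 0.020 µM. Washed in PBS, resuspended in Annexin V binding buffer and stained 15 min in the dark. Early plus late apoptotic fractions quantified by flow-cytometric quadrant analysis.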

[13] = test system: K562; test: Induction of apoptosis in human K562 cells at 0.1 uM after 48 hrs by Annexin V-FITC/propidium iodide staining based flow cytometry (reference value: 1.46%); format: functional; method in brief: as §3
[14] = test system: H22; test: Antitumor activity against mouse H22 cells implanted in ICR mouse assessed as tumor growth inhibition at 15 mg/kg, iv administered once daily for 21 consecutive days relative to control; format: functional; conditions: read-out: TGI; method in brief: as §2
[15] = Inhibition of porcine brain tubulin polymerization after 30 mins by spectrophotometric method; set-up: species or system Sus scrofa
Method in brief: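 Purified tubulin (2 mg/mL) in PEM buffer (80 mM PIPES pH 6.9, 0.5 mM EGTA, 2 mM MgCl2, 15% glycerol), preincubated on ice with compound or DMSO vehicle, then GTP added. Absorbance at 340 nm followed at 37 °C for 30 min. IC50 derived from area under the polymerization curve.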

[16] = test system: K562; test: Cell cycle arrest in human K562 cells assessed as accumulation at G1 phase at 0.05 uM after 48 hrs by propidium iodide staining based flow cytometry (reference value: 60.77%); format: functional
[17] = test system: H22; test: Antitumor activity against mouse H22 cells implanted in ICR mouse assessed as tumor growth inhibition at 30 mg/kg, iv administered once daily for 21 consecutive days relative to control; format: functional; conditions: read-out: TGI; method in brief: as §2
[18] = test system: HUVEC; test: Antivascular activity against HUVEC assessed as reduction in tube formation at 005 to 0.2 uM after 6 hrs by inverted microscopic based matrigel method; format: functional, cell-based; conditions: Homo sapiens
Method in brief: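 Matrigel thawed at 4 °C overnight and polymerized 30 min at 37 °C. HUVECs in DMEM seeded at 50,000 cells/well, then exposed to compound or vehicle for 6 h at 37 °C. Tube morphology examined by inverted microscopy.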

[19] = test system: HepG2; test: Antiproliferative activity against human HepG2 cells after 72 hrs by MTT assay; format: functional, cell-based; conditions: HepG2, 72 h; method in brief: as §1
[20] = test system: K562; test: Disruption of microtubule network in human K562 cells after 24 hrs by DAPI staining based immunofluorescent microscopic method; format: cell-based
Method in brief: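 K562 cells exposed for 24 h to 0.1% DMSO vehicle or to 0.05, 0.10, 0.20 µM or 0.005, 0.010, 0.020 µM. Fixed in 4% paraformaldehyde, blocked with goat serum 20 min at room temperature, then anti-α-tubulin antibody 2 h at 37 °C. Fluorescent antibody staining, DAPI nuclear counterstain, fluorescence microscopy.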

[21] = test system: K562; test: Induction of apoptosis in human K562 cells at 0.05 uM after 48 hrs by Annexin V-FITC/propidium iodide staining based flow cytometry (reference value: 1.46%); format: functional; method in brief: as §3
[22] = test system: Mus musculus; test: Toxicity in ICR mouse implanted with mouse H22 cells assessed as decrease in body weight at 15 to 30 mg/kg, iv administered once daily for 21 consecutive days; format: organism-based; conditions: in vivo
Method in brief: (§4)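 H22 s.c. allograft in male ICR mice, groups of six. Dosing i.v. at 15 or 30 mg/kg once daily for 21 days (10% DMF/2% Tween 80/88% saline), or 8 mg/kg once every 2 days. Body weight recorded every 2 days.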

[23] = test system: K562; test: Cell cycle arrest in human K562 cells assessed as accumulation at G2 phase at 0.05 uM after 48 hrs by propidium iodide staining based flow cytometry (reference value: 9.1%); format: functional
[24] = test system: K562; test: Induction of apoptosis in human K562 cells at 0.2 uM after 48 hrs by Annexin V-FITC/propidium iodide staining based flow cytometry (reference value: 1.46%); format: functional; method in brief: as §3
[25] = test system: A549; test: Antiproliferative activity against human A549 cells after 72 hrs by MTT assay; format: functional, cell-based; conditions: A549, 72 h; method in brief: as §1
[26] = test system: K562; test: Antiproliferative activity against human K562 cells at 0.1 uM after 72 hrs by MTT assay relative to control; format: functional
[27] = test system: K562; test: Antiproliferative activity against human K562 cells at 1 uM after 72 hrs by MTT assay; format: functional, cell-based
[28] = test system: Mus musculus; test: Toxicity in ICR mouse implanted with mouse H22 cells assessed as decrease in body weight at 8 mg/kg, iv administered once in 2 days for 21 days; format: organism-based; conditions: in vivo; method in brief: as §4
[29] = test system: H22; test: Antitumor activity against mouse H22 cells implanted in ICR mouse assessed as tumor growth inhibition at 8 mg/kg, iv administered once in 2 days for 21 days relative to control; format: functional; conditions: read-out: TGI; method in brief: as §2

IC50 [7]: 128 nM
IC50 [15]: 4250 nM
IC50 [19]: 217 nM
IC50 [25]: 606 nM
SMILES: COc1ccc(/C=C/S(=O)(=O)c2cc(OC)c(OC)c(OC)c2)cc1N
Activity [1]: 16.15%
Activity [2]: Dose-dependent effect
Activity [3]: 36.7%
Activity [4]: 33.88%
Activity [5]: 47.15%
Activity [6]: 38.31%
Activity [8]: 21.99%
Activity [9]: 39.7%
Activity [10]: Dose-dependent effect
TGI [11]: Dose-dependent effect
Activity [12]: Dose-dependent effect
Activity [13]: 22.65%
inhibition in vivo at 15 mg/kg [14]: 53.4%
Activity [16]: 53.07%
inhibition in vivo at 30 mg/kg [17]: 65.4%
Activity [18]: Active
Activity [20]: Dose-dependent effect
Activity [21]: 17.88%
Activity [22]: Non-Toxic
Activity [23]: 13.05%
Activity [24]: 49.29%

SMILES: COc1cc(S(=O)(=O)/C=C/c2ccc(O)c(O)c2)cc(OC)c1OC
Activity [26]: inactive
Activity [27]: Active

SMILES: COc1ccc(/C=C/S(=O)(=O)c2cc(OC)c(OC)c(OC)c2)cc1F
Activity [26]: Active
Activity [27]: Active

IC50 [7]: 60 nM
IC50 [15]: 3690 nM
IC50 [19]: 102 nM
IC50 [25]: 387 nM
SMILES: COc1ccc(/C=C/C(=O)c2cc(OC)c(OC)c(OC)c2)cc1O

IC50 [7]: 746 nM
IC50 [19]: 753 nM
IC50 [25]: 2350 nM
SMILES: COc1ccc(/C=C/[S+]([O-])c2cc(OC)c(OC)c(OC)c2)cc1N (stereo unspecified)

IC50 [7]: 190 nM
IC50 [19]: 599 nM
IC50 [25]: 2880 nM
SMILES: CO/C(=C\c1ccc(OC)c(O)c1)S(=O)(=O)c1cc(OC)c(OC)c(OC)c1

SMILES: COc1ccc(/C=C/S(=O)(=O)c2cc(OC)c(OC)c(OC)c2)cc1OC
Activity [26]: Active
Activity [27]: Active

SMILES: COc1cc(S(=O)(=O)/C=C/c2ccc(C)cc2)cc(OC)c1OC
Activity [26]: Active
Activity [27]: Active

IC50 [7]: > 1000 nM
IC50 [19]: > 1000 nM
IC50 [25]: > 5000 nM
SMILES: COc1ccc(/C=C(\C#N)S(=O)(=O)c2cc(OC)c(OC)c(OC)c2)cc1O

SMILES: COc1ccc(/C=C/S(=O)(=O)c2cc(OC)c(OC)c(OC)c2)cc1
Activity [26]: Active
Activity [27]: Active

IC50 [7]: 183 nM
IC50 [15]: 3830 nM
IC50 [19]: 243 nM
IC50 [25]: 1200 nM
SMILES: COc1ccc(/C=C(\Cl)[S+]([O-])c2cc(OC)c(OC)c(OC)c2)cc1O (stereo unspecified)

SMILES: COc1cc(/C=C/S(=O)(=O)c2cc(OC)c(OC)c(OC)c2)cc(OC)c1OC
Activity [26]: Active
Activity [27]: Active

SMILES: COc1cc(S(=O)(=O)/C=C/c2ccc(F)cc2)cc(OC)c1OC
Activity [26]: Active
Activity [27]: Active

IC50 [7]: 580 nM
IC50 [19]: 710 nM
IC50 [25]: 2730 nM
SMILES: COc1ccc(/C=C(\C)S(=O)(=O)c2cc(OC)c(OC)c(OC)c2)cc1O

IC50 [7]: 473 nM
IC50 [19]: 591 nM
IC50 [25]: 1310 nM
SMILES: COc1ccc(/C=C(\F)S(=O)(=O)c2cc(OC)c(OC)c(OC)c2)cc1O

SMILES: COc1cc(S(=O)(=O)/C=C/c2ccc(N(C)C)cc2)cc(OC)c1OC
Activity [26]: Active
Activity [27]: Active

SMILES: COc1cc(S(=O)(=O)/C=C/c2ccccc2)cc(OC)c1OC
Activity [26]: Active
Activity [27]: Active

IC50 [7]: 258 nM
IC50 [15]: 7180 nM
IC50 [19]: 307 nM
IC50 [25]: 1460 nM
SMILES: COc1ccc(/C=C/[S+]([O-])c2cc(OC)c(OC)c(OC)c2)cc1O (stereo unspecified)

SMILES: CC(=O)O[C@H]1C(=O)[C@@]2(C)[C@H]([C@H](OC(=O)c3ccccc3)[C@]3(O)C[C@H](OC(=O)[C@H](O)[C@@H](NC(=O)c4ccccc4)c4ccccc4)C(C)=C1C3(C)C)[C@]1(OC(C)=O)CO[C@@H]1C[C@@H]2O [PACLITAXEL]
Activity [28]: Toxic
inhibition in vivo at 8 mg/kg [29]: 74.6%

IC50 [7]: > 1000 nM
IC50 [19]: > 1000 nM
IC50 [25]: > 5000 nM
SMILES: COc1ccc(/C=C(\C#N)[S+]([O-])c2cc(OC)c(OC)c(OC)c2)cc1O (stereo unspecified)

IC50 [7]: > 1000 nM
IC50 [19]: > 1000 nM
IC50 [25]: > 5000 nM
SMILES: COc1ccc(/C=C(\C)[S+]([O-])c2cc(OC)c(OC)c(OC)c2)cc1O (stereo unspecified)

SMILES: COc1cc(S(=O)(=O)/C=C/c2ccc([N+](=O)[O-])cc2)cc(OC)c1OC
Activity [26]: Active
Activity [27]: Active

IC50 [7]: > 1000 nM
IC50 [19]: > 1000 nM
IC50 [25]: > 5000 nM
SMILES: COc1ccc(/C=C(\Cl)S(=O)(=O)c2cc(OC)c(OC)c(OC)c2)cc1O

IC50 [7]: 219 nM
IC50 [15]: 8230 nM
IC50 [19]: 267 nM
IC50 [25]: 2280 nM
SMILES: COc1ccc(/C=C/S(=O)(=O)c2cc(OC)c(OC)c(OC)c2)cc1O
Activity [26]: 35.3%
Activity [27]: Active

SMILES: COc1cc(S(=O)(=O)/C=C/c2ccc(O)cc2)cc(OC)c1OC
Activity [26]: Active
Activity [27]: Active
